Assay results as given in ChEMBL document CHEMBL1123569 (J Med Chem, 1987).
*1 amine or outer side, *2 acyl side, *3 side chain or, on linkers, in order; H or OH if unused. Where a SMILES comes first, the peptide text is derived from it. [ ]: non-standard residue; d: D form. The star is where a group is joined. ξ: configuration not given here. Met(O2) = CS(=O)(=O)CC[C@H](N)C(=O)O; Sta = CC(C)C[C@H](N)[C@@H](O)CC(=O)O; X1 = O=C(C(N[*:1])c1cccs1)[*:2]; ξGly(cPent) = NC(C(=O)O)C1CCCC1; Cha = N[C@@H](CC1CCCCC1)C(=O)O; Isovaleryl = CC(C)CC(=O)*; ξChg = NC(C(=O)O)C1CCCCC1; ξPhg = NC(C(=O)O)c1ccccc1; Nle = CCCC[C@H](N)C(=O)O; Boc = CC(C)(C)OC(=O)*; Bn = c1ccc(C*)cc1; X2 = c1cncc(C*)c1

Biological target: T1, Renin (Homo sapiens, UniProt P00797)
T1 sequence (P00797 whole entry): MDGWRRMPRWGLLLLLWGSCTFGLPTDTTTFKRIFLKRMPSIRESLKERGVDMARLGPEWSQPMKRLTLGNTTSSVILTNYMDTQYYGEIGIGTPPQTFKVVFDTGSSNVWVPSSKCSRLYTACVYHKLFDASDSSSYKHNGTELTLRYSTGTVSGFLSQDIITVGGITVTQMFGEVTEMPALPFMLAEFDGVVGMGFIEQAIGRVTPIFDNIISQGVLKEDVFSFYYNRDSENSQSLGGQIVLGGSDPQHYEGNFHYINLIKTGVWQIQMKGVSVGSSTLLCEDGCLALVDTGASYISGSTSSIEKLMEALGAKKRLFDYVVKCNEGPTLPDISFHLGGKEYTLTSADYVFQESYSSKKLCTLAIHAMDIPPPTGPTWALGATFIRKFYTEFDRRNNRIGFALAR
Assay: Inhibition of human plasma renin
Format: cell-free
Procedure, shortened: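 Enriched human plasma renin preparation, substrate its own endogenous angiotensinogen (about 2×10^-6 M). Inhibitor added over a range of increasing concentrations. Angiotensin I released was quantified by RIA. With substrate held constant across the series, IC50 is treated as linearly proportional to Ki.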

Row | SMILES | IC50 [nM]
1 | COC(=O)C[C@H](O)[C@H](CC(C)C)NC(=O)[C@H](C)NC(=O)C[C@H](O)[C@H](CC(C)C)NC(=O)[C@H](CCS(C)(=O)=O)NC(=O)[C@H](Cc1ccccc1)NC(=O)OC(C)(C)C (Boc-F[Met(O2)][Sta]A[Sta]-OMe) | 10000
2 | COC(=O)C[C@H](O)[C@H](CC(C)C)NC(=O)[C@H](C)NC(=O)C[C@H](O)[C@H](CC(C)C)NC(=O)[C@H](CC(N)=O)NC(=O)[C@H](Cc1ccccc1)NC(=O)OC(C)(C)C (Boc-FN[Sta]A[Sta]-OMe) | 1200
3 | COC(=O)C[C@H](O)[C@H](CC(C)C)NC(=O)[C@H](C)NC(=O)C[C@H](O)[C@H](CC(C)C)NC(=O)[C@H](Cc1ccc(OCc2ccccc2)cc1)NC(=O)[C@H](Cc1ccccc1)NC(=O)OC(C)(C)C (Boc-FY(Bn)[Sta]A[Sta]-OMe) | 1410
4 | COC(=O)C[C@H](O)[C@H](CC(C)C)NC(=O)[C@H](C)NC(=O)C[C@H](O)[C@H](CC(C)C)NC(=O)[C@H](Cc1ccccc1)NC(=O)[C@H](Cc1ccccc1)NC(C)=O (Ac-FF[Sta]A[Sta]-OMe) | 1410
5 | COC(=O)C[C@H](O)[C@H](CC(C)C)NC(=O)[C@H](C)NC(=O)C[C@H](O)[C@H](CC(C)C)NC(=O)[C@H](CC1CCCCC1)NC(=O)[C@H](Cc1ccccc1)NC(=O)OC(C)(C)C (Boc-F[Cha][Sta]A[Sta]-OMe) | 490
6 | COC(=O)C[C@H](O)[C@H](CC(C)C)NC(=O)[C@H](C)NC(=O)C[C@H](O)[C@H](CC(C)C)NC(=O)[C@H](COCc1cccnc1)NC(=O)[C@H](Cc1ccccc1)NC(=O)OC(C)(C)C (Boc-FS(X2)[Sta]A[Sta]-OMe) | 316
7 | COC(=O)C[C@H](O)[C@H](CC(C)C)NC(=O)[C@H](C)NC(=O)C[C@H](O)[C@H](CC(C)C)NC(=O)[C@H](CO)NC(=O)[C@H](Cc1ccccc1)NC(=O)OC(C)(C)C (Boc-FS[Sta]A[Sta]-OMe) | 437
8 | COC(=O)C[C@H](O)[C@H](CC(C)C)NC(=O)[C@H](C)NC(=O)C[C@H](O)[C@H](CC(C)C)NC(=O)[C@H](CCC(N)=O)NC(=O)[C@H](Cc1ccccc1)NC(=O)OC(C)(C)C (Boc-FQ[Sta]A[Sta]-OMe) | 316

Continued by falling IC50, values first:

Row | IC50 [nM] | SMILES
9 | 316 | COC(=O)C[C@H](O)[C@H](CC(C)C)NC(=O)[C@H](C)NC(=O)C[C@H](O)[C@H](CC(C)C)NC(=O)[C@H](CCSC)NC(=O)[C@H](Cc1ccccc1)NC(=O)OC(C)(C)C (Boc-FM[Sta]A[Sta]-OMe)
10 | 316 | COC(=O)C[C@H](O)[C@H](CC(C)C)NC(=O)[C@H](C)NC(=O)C[C@H](O)[C@H](CC(C)C)NC(=O)[C@H](Cc1ccccc1)NC(=O)[C@H](Cc1ccccc1)NC(=O)CC(C)C (Isovaleryl-FF[Sta]A[Sta]-OMe)
11 | 251 | COC(=O)C[C@H](O)[C@H](CC(C)C)NC(=O)[C@H](C)NC(=O)C[C@H](O)[C@H](CC(C)C)NC(=O)C(NC(=O)[C@H](Cc1ccccc1)NC(=O)OC(C)(C)C)c1cccs1 (some centres undefined) (Boc-F[X1][Sta]A[Sta]-OMe)
12 | 174 | COC(=O)C[C@H](O)[C@H](CC(C)C)NC(=O)[C@H](C)NC(=O)C[C@H](O)[C@H](CC(C)C)NC(=O)[C@H](COCc1ccccc1)NC(=O)[C@H](Cc1ccccc1)NC(=O)OC(C)(C)C (Boc-FS(Bn)[Sta]A[Sta]-OMe)
13 | 151 | COC(=O)C[C@H](O)[C@H](CC(C)C)NC(=O)[C@H](C)NC(=O)C[C@H](O)[C@H](CC(C)C)NC(=O)C(NC(=O)[C@H](Cc1ccccc1)NC(=O)OC(C)(C)C)C1CCCCC1 (some centres undefined) (Boc-F[ξChg][Sta]A[Sta]-OMe)
14 | 120 | COC(=O)C[C@H](O)[C@H](CC(C)C)NC(=O)[C@H](C)NC(=O)C[C@H](O)[C@H](CC(C)C)NC(=O)[C@H](Cc1c[nH]c2ccccc12)NC(=O)[C@H](Cc1ccccc1)NC(=O)OC(C)(C)C (Boc-FW[Sta]A[Sta]-OMe)
15 | 120 | CCCC[C@H](NC(=O)[C@H](Cc1ccccc1)NC(=O)OC(C)(C)C)C(=O)N[C@@H](CC(C)C)[C@@H](O)CC(=O)N[C@@H](C)C(=O)N[C@@H](CC(C)C)[C@@H](O)CC(=O)OC (Boc-F[Nle][Sta]A[Sta]-OMe)
16 | 112 | CCOC[C@H](NC(=O)[C@H](Cc1ccccc1)NC(=O)OC(C)(C)C)C(=O)N[C@@H](CC(C)C)[C@@H](O)CC(=O)N[C@@H](C)C(=O)N[C@@H](CC(C)C)[C@@H](O)CC(=O)OC (Boc-FS(Et)[Sta]A[Sta]-OMe)
17 | 93.3 | COC(=O)C[C@H](O)[C@H](CC(C)C)NC(=O)[C@H](C)NC(=O)C[C@H](O)[C@H](CC(C)C)NC(=O)C(NC(=O)[C@H](Cc1ccccc1)NC(=O)OC(C)(C)C)c1ccccc1 (some centres undefined) (Boc-F[ξPhg][Sta]A[Sta]-OMe)
18 | 37.2 | COC(=O)C[C@H](O)[C@H](CC(C)C)NC(=O)[C@H](C)NC(=O)C[C@H](O)[C@H](CC(C)C)NC(=O)C(NC(=O)[C@H](Cc1ccccc1)NC(=O)OC(C)(C)C)C1CCCC1 (some centres undefined) (Boc-F[ξGly(cPent)][Sta]A[Sta]-OMe)
19 | 30.2 | CCCC[C@H](NC(=O)[C@H](Cc1ccccc1)NC(=O)OC(C)(C)C)C(=O)N[C@@H](CC(C)C)[C@@H](O)CC(=O)N[C@@H](C)C(=O)N[C@@H](CC(C)C)[C@@H](O)CC(=O)O (Boc-F[Nle][Sta]A[Sta]-OH)
